Assay results: ChEMBL document CHEMBL1156988, “Synthesis and antibacterial studies of binaphthyl-based tripeptoids. Part 1” (2010)
Converted amounts (≈) assume the structure as drawn.

Key:
Staphylococcus aureus [1] = experiment: Antibacterial activity against Staphylococcus aureus 6538P after overnight incubation; type: functional
Summary of the method: (§1)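 Strains were grown in Luria Broth. Overnight stationary-phase cultures were diluted 1:1000 into fresh medium with twofold compound dilutions, highest typically 128 µg/ml, in 96-well plates. Incubated overnight at 37 °C. MIC recorded as the […].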

Enterococcus faecium [2] = experiment: Antibacterial activity against vancomycin-resistant Enterococcus faecium 243 after overnight incubation
Enterococcus faecium [3] = experiment: Antibacterial activity against vancomycin-resistant Enterococcus faecium 449 after overnight incubation
Enterococcus faecium [4] = experiment: Antibacterial activity against vancomycin-resistant Enterococcus faecium 820 after overnight incubation
Enterococcus faecium [5] = experiment: Antibacterial activity against vancomycin-resistant Enterococcus faecium 987 after overnight incubation
[6] = system: Staphylococcus epidermidis; experiment: Antibacterial activity against Staphylococcus epidermidis ATCC 700562 after overnight incubation; type: functional
Staphylococcus aureus [7] = experiment: Antibacterial activity against vancomycin intermediate Staphylococcus aureus after overnight incubation; type: functional; summary of the method: as §1
[8] = Staphylococcus aureus, 6538P, read-out: MIC
[9] = Enterococcus faecium, 243, read-out: MIC
[10] = Enterococcus faecium, 449, read-out: MIC
[11] = Enterococcus faecium, 820, read-out: MIC
[12] = Enterococcus faecium, 987, read-out: MIC

MIC (Staphylococcus aureus [7]; read-out: MIC) [µg/mL]	SMILES	MIC (Staphylococcus aureus [1]; [8]) [µg/mL]	MIC (Enterococcus faecium [2]; [9]) [µg/mL]	MIC (Enterococcus faecium [3]; [10]) [µg/mL]	MIC (Enterococcus faecium [4]; [11]) [µg/mL]	MIC (Enterococcus faecium [5]; [12]) [µg/mL]	MIC [6] [µg/mL]	MIC (Staphylococcus aureus [1]) [µg/mL]	MIC (Enterococcus faecium [2]) [µg/mL]	MIC (Enterococcus faecium [3]) [µg/mL]	MIC (Enterococcus faecium [4]) [µg/mL]	MIC (Enterococcus faecium [5]) [µg/mL]	MIC (Staphylococcus aureus [7]) [µg/mL]
	C=CCOc1ccc2ccccc2c1-c1c(OCC(=O)N[C@H](CCCCN)C(=O)N[C@H](CCCNC(=N)N)C(=O)N[C@@H](CC=C)C(=O)OCc2ccccc2)ccc2ccccc12.Cl.Cl	1.95	31.3	31.3	31.3	31.3							
	C=CCOc1ccc2ccccc2c1-c1c(OCC(=O)N[C@H](CCCNC(=N)N)C(=O)N[C@H](CCCNC(=N)N)C(=O)N[C@@H](CC=C)C(=O)OCc2ccccc2)ccc2ccccc12.Cl.Cl	31.3	> 125	125	125	> 125							
	C=CCOc1ccc2ccccc2c1-c1c(OCC(=O)N[C@H](CCCCN)C(=O)N[C@H](CCCCN)C(=O)N[C@@H](CC=C)C(=O)OCc2ccccc2)ccc2ccccc12.Cl.Cl	3.9	125	62.5	62.5	125							
	C=CCOc1ccc2ccccc2c1-c1c(OCC(=O)NCC(=O)N[C@H](CCCNC(=N)N)C(=O)N[C@@H](CC=C)C(=O)OCc2ccccc2)ccc2ccccc12.Cl	15.6	> 125	125	125	> 125							
	C=CCOc1ccc2ccccc2c1-c1c(OCC(=O)N[C@H](C)C(=O)N[C@H](CCCNC(=N)N)C(=O)N[C@@H](CC=C)C(=O)OCc2ccccc2)ccc2ccccc12.Cl	5.2	62.5	62.5	62.5	62.5							
	C=CCOc1ccc2ccccc2c1-c1c(OCC(=O)N[C@H](CC=C)C(=O)N[C@H](CCCNC(=N)N)C(=O)N[C@@H](CC=C)C(=O)OCc2ccccc2)ccc2ccccc12.Cl	15.6	125	125	62.5	125							
	C=CCOc1ccc2ccccc2c1-c1c(OCC(=O)N[C@H](CC(C)C)C(=O)N[C@H](CCCNC(=N)N)C(=O)N[C@@H](CC=C)C(=O)OCc2ccccc2)ccc2ccccc12.Cl	3.9	62.5	31.3	31.3	62.5							
	C=CCOc1ccc2ccccc2c1-c1c(OCC(=O)N[C@H](Cc2ccccc2)C(=O)N[C@H](CCCNC(=N)N)C(=O)N[C@@H](CC=C)C(=O)OCc2ccccc2)ccc2ccccc12.Cl	26.1	> 125	62.5	31.3	> 125							
	C=CCOc1ccc2ccccc2c1-c1c(OCC(=O)N[C@H](CCCC)C(=O)N[C@H](CCCNC(=N)N)C(=O)N[C@@H](CC=C)C(=O)OCc2ccccc2)ccc2ccccc12.Cl	52.1	125	83	62.5	125							
	C=CCOc1ccc2ccccc2c1-c1c(OCC(=O)N[C@H](CCCCN)C(=O)N[C@H](CCCNC(=N)N)C(=O)N[C@H](CC=C)C(=O)OCc2ccccc2)ccc2ccccc12.Cl.Cl	15.6	125	104	62.5	125							
	C=CCOc1ccc2ccccc2c1-c1c(OCC(=O)N[C@H](CCCCN)C(=O)N[C@H](CCCNC(=N)N)C(=O)N[C@@H](CC(C)C)C(=O)OCc2ccccc2)ccc2ccccc12.Cl.Cl	1.95	31.3	31.3	31.3	31.3							
	C=CCOc1ccc2ccccc2c1-c1c(OCC(=O)N[C@H](CC(C)C)C(=O)N[C@H](CCCNC(=N)N)C(=O)N[C@@H](C)C(=O)OCc2ccccc2)ccc2ccccc12.Cl	5.2	62.5	62.5	62.5	62.5							
	C=CCOc1ccc2ccccc2c1-c1c(OCC(=O)N[C@H](CCCCN)C(=O)N[C@H](CCCNC(=N)N)C(=O)N[C@@H](C)C(=O)OCc2ccccc2)ccc2ccccc12.Cl.Cl	7.8	125	125	125	125							
	C=CCOc1ccc2ccccc2c1-c1c(OCC(=O)N[C@H](CCCCN)C(=O)N[C@H](CCCNC(=N)N)C(=O)NCC(=O)OCc2ccccc2)ccc2ccccc12.Cl.Cl	3.9	125	62.5	125	125							
	CC(C)CCOc1ccc2ccccc2c1-c1c(OCC(=O)N[C@H](CCCCN)C(=O)N[C@H](CCN)C(=O)N[C@@H](CC(C)C)C(=O)OCc2ccccc2)ccc2ccccc12.Cl.Cl	1.95	31.3	15.6	15.6	31.3							
	CC(C)CCOc1ccc2ccccc2c1-c1c(OCC(=O)N[C@H](CCCCN)C(=O)N[C@H](CCNC(=N)N)C(=O)N[C@@H](CC(C)C)C(=O)OCc2ccccc2)ccc2ccccc12.Cl.Cl	2.6	52.1	31.3	27.8	52.1							

MIC (Staphylococcus aureus [7]; read-out: MIC) [µg/mL]	SMILES	MIC (Staphylococcus aureus [1]; [8]) [µg/mL]	MIC (Enterococcus faecium [2]; [9]) [µg/mL]	MIC (Enterococcus faecium [3]; [10]) [µg/mL]	MIC (Enterococcus faecium [4]; [11]) [µg/mL]	MIC (Enterococcus faecium [5]; [12]) [µg/mL]	MIC [6] [µg/mL]	MIC (Staphylococcus aureus [1]) [µg/mL]	MIC (Enterococcus faecium [2]) [µg/mL]	MIC (Enterococcus faecium [3]) [µg/mL]	MIC (Enterococcus faecium [4]) [µg/mL]	MIC (Enterococcus faecium [5]) [µg/mL]	MIC (Staphylococcus aureus [7]) [µg/mL]
	CC(C)CCOc1ccc2ccccc2c1-c1c(OCC(=O)N[C@H](CCCCN)C(=O)N[C@H](CCCN)C(=O)N[C@@H](CC(C)C)C(=O)OCc2ccccc2)ccc2ccccc12.Cl.Cl	1.95	62.5	31.3	15.6	62.5							
	CNC(=N)NCCC[C@@H](NC(=O)[C@@H](CCCCN)NC(=O)COc1ccc2ccccc2c1-c1c(OCCC(C)C)ccc2ccccc12)C(=O)N[C@@H](CC(C)C)C(=O)OCc1ccccc1.Cl.Cl	3.13	25	25	25	25	3.13						
	CC(C)CCOc1ccc2ccccc2c1-c1c(OCC(=O)N[C@H](CCCCN)C(=O)N[C@H](CCCCN)C(=O)N[C@@H](CC(C)C)C(=O)OCc2ccccc2)ccc2ccccc12.Cl.Cl	1.95	62.5	31.3	26.1	62.5	1.95						
	CC(C)CCOc1ccc2ccccc2c1-c1c(OCC(=O)N[C@H](CCCCN)C(=O)N[C@H](CCCNC(=N)N)C(=O)N[C@H](CC(C)C)C(=O)OCc2ccccc2)ccc2ccccc12.Cl.Cl	3.9	31.3	15.6	15.6	31.3							
	C=CCOc1ccc2ccccc2c1-c1c(OCC(=O)N[C@H](CCCCN)C(=O)N[C@H](CCCNC(=N)N)C(=O)N[C@@H](CC=C)C(=O)OCc2cccc3ccccc23)ccc2ccccc12.Cl.Cl	15.6	> 125	125	125	> 125							
	C=CC[C@H](NC(=O)[C@@H](CCCNC(=N)N)NC(=O)[C@@H](CCCCN)NC(=O)COc1ccc2ccccc2c1-c1c(OCCC(C)C)ccc2ccccc12)C(=O)OCc1ccccc1.Cl.Cl	3.9	31.3	15.6	15.6	31.3							
	CC(C)CCOc1ccc2ccccc2c1-c1c(OCC(=O)N[C@H](CCCNC(=N)N)C(=O)N[C@H](CCCNC(=N)N)C(=O)N[C@@H](CC(C)C)C(=O)OCc2ccccc2)ccc2ccccc12.Cl.Cl	1.95	62.5	31.3	15.6	31.3	19.5						
	C=CCOc1ccc2ccccc2c1-c1c(OCC(=O)NCC(=O)NCC(=O)N[C@@H](CC=C)C(=O)OCc2ccccc2)ccc2ccccc12	3.9 (≈ 5.69 µM)	62.5 (≈ 91.1 µM)	31.3 (≈ 45.6 µM)	15.6 (≈ 22.7 µM)	31.3 (≈ 45.6 µM)	3.9 (≈ 5.69 µM)						
	C=CCOc1ccc2ccccc2c1-c1c(OCC(=O)N[C@H](CCCNC(=N)N)C(=O)OCc2ccccc2)ccc2ccccc12.Cl	3.3	62.5	62.5	62.5	62.5							
	C=CCOc1ccc2ccccc2c1-c1c(OCCCC(=O)N[C@H](CCCNC(=N)N)C(=O)OCc2ccccc2)ccc2ccccc12.Cl	3.9	62.5	62.5	62.5	125							
4	CC(C)CCOC(=O)[C@H](CC(C)C)NC(=O)[C@@H](CCCNC(=N)N)NC(=O)[C@@H](CCCCN)NC(=O)COc1ccc2ccccc2c1-c1c(OCCC(C)C)ccc2ccccc12.Cl.Cl												
4	CC(C)CCOc1ccc2ccccc2c1-c1c(OCC(=O)N[C@H](CCCCN)C(=O)N[C@H](CCCNC(=N)N)C(=O)N[C@@H](CC(C)C)c2ncc(Cc3ccccc3)o2)ccc2ccccc12.Cl.Cl												
	C=CCOc1ccc2ccccc2c1-c1c(OCC(=O)N[C@H](CCCCN)C(=O)N[C@H](CCCNC(=N)N)C(=O)N[C@@H](Cc2ccccc2)C(=O)OC)ccc2ccccc12.Cl.Cl (stereo in doubt; 81)	3.9	125	125	125	125							
	C=CCOc1ccc2ccccc2c1-c1c(OCC(=O)N[C@H](CCCCN)C(=O)N[C@H](CCCNC(=N)N)C(=O)N[C@@H](Cc2ccccc2)C(=O)OC)ccc2ccccc12.Cl.Cl (stereo in doubt; 82)							7.8	125	125	125	125	
	CN[C@H](CC(C)C)C(=O)N[C@H]1C(=O)N[C@@H](CC(N)=O)C(=O)N[C@H]2C(=O)N[C@H]3C(=O)N[C@H](C(=O)N[C@H](C(=O)O)c4cc(O)cc(O)c4-c4cc3ccc4O)[C@H](O)c3ccc(c(Cl)c3)Oc3cc2cc(c3O[C@@H]2O[C@H](CO)[C@@H](O)[C@H](O)[C@H]2O[C@H]2C[C@](C)(N)[C@H](O)[C@H](C)O2)Oc2ccc(cc2Cl)[C@H]1O [VANCOMYCIN]	1.56 (≈ 1.08 µM)	1.56 (≈ 1.08 µM)	> 25	> 25	3.13 (≈ 2.16 µM)	3.13 (≈ 2.16 µM)						6 (≈ 4.14 µM)
